# Screening results from PubChem BioAssay.
# NR1D1 modulator – Rev-erb alpha (human) modulation | P20393 | Rev-erbα–FITC-DNA binding, fluorescence polarization, 90 min | activity, % at 10 µM | hit rate 0.79% among 370,000;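 active means activity above about 14%, limit read from the data; passing the limit was not always enough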;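 further: 0% = DMSO wells with 35 nM protein and 100% = DMSO wells with 750 nM protein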
# MT1-MMP act inh – MT1-MMP (human) activation inhibition | GFP/RFP ratio change, % at 20 µM | HT1080 RFP-PRO-GFP cells, GFP/RFP ratio fluorescence, overnight; percent of plate control window, DMSO zero | hit rate 0.061% among 360,000 | P50281;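 active means GFP/RFP ratio change of at least 30% with cell ATP level not reduced by more than half and red fluorescence within 50% of control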
#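 Read-out: GFP/RFP fluorescence ratio; Test system: RFP-PRO-GFP reporter HT1080 cells; Compound dosing: single-point 20 µM compound, 1% DMSO; Times: overnight compound exposure at 37 °C.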
# SKN-1 block – C. elegans SKN-1 inhibition | C. elegans VP596 Pgst-4::GFP/RFP ratio, acrylamide-induced, 24 h | inhibition, % at 21.8 µM | hit rate 0.49% among 360,000;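 active means interference check ratio from 0.5 to 1.5 plus GFP to RFP signal ratio inhibition reaching or exceeding a fixed threshold, cut at about 30% in these data, passing the limit was not always enough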
# NR2E3 ag-1 – agonists of human NR2E3 nuclear receptor | Q9Y5X4 | CHO-S Gal4-NCOR/VP16-NR2E3 two-hybrid, luciferase | inhibition of corepressor binding, % at 3.98 µM | hit rate 0.35% among 360,000 | AID 602229;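 active means inhibition above the mean of all tested compounds plus 3 SD, cut at about 70% in these data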;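 further: 0% = DMSO with NR2E3 transfected cells and 100% = cells lacking NR2E3 construct; higher means lower luciferase signal from less NR2E3 corepressor binding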
# Target sequence (Q9Y5X4 whole entry, looked up, the tested form may be a part): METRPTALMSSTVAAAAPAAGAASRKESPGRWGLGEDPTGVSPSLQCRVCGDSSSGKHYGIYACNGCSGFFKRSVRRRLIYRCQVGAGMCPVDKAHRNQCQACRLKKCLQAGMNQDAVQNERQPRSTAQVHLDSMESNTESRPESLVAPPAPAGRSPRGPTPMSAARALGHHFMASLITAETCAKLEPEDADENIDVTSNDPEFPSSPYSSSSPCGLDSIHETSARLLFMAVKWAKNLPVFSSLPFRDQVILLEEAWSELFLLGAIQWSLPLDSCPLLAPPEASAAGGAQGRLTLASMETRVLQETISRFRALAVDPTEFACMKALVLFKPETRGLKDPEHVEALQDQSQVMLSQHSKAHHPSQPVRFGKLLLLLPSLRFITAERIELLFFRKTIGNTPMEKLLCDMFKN
# PG9 binder – binds the HIV-1 gp120 antibody PG9 | TR-FRET gp120-PG9 antibody binding | inhibition, % at 6.7 µM | hit rate 0.43% among 360,000; in the data active means inhibition above about 8.5%
# NR2E3 ag-2 – agonists of human nuclear receptor NR2E3. GST-NR2E3/biotin-RetCOR TR-FRET, 1536-well. Q9Y5X4. hit rate 0.12% among 320,000. AID 2300. inhibition of corepressor binding, % at 4.78 µM;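 active means percent inhibition above the cutoff of mean plus 3 SD of all tested compounds, set per screening campaign, cut at about 20% in these data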;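 further: 0% = DMSO wells and 100% = biotin wells as full block of FRET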
#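 Assay system: NR2E3–RetCOR corepressor complex. Quantity: 1.35 nM GST-NR2E3. Buffer or medium: pH 7.5 Tris-based buffer. Reagent: biotinylated RetCOR corepressor at 7 nM final. Schedule: 5 h at 4 °C. Detection: TR-FRET, emission read at 617 and 671 nm. Replicates: one well per compound, singlicate testing.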
# NR1D1 mod conf – confirmation of modulators of human Rev-erb alpha DNA binding. shares compounds with NR1D1 modulator. hit rate 61% among 3,000. AID 1259319. Rev-erb alpha FITC-DNA binding, fluorescence polarization, 90 min. activation, % at 25 µM;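 active means activation at or above a set limit, or at least 3 SD above the negative control mean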;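 further: 0% = 35 nM protein with DMSO and 100% = 750 nM protein high control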
# RORg DNA counter – RORgamma DNA-binding activity, dose-response counter-screen. shares compounds with NR1D1 modulator. purified RORgamma protein-FITC-DNA binding, fluorescence polarization. IC50, µM. hit rate 8% among 910. AID 1259320;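 active means Compounds whose fitted half-maximal concentration for disrupting protein-DNA binding is below 10 micromolar; the record names Rev-erb in its text, so the target is in doubt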
# Numbers without * were called inactive; i = inactive; . = no result given. Rows were chosen to be rich in hits. Some 1.9% of all compounds tested hit in one or more screens of this group.
SMILES,NR1D1 modulator,MT1-MMP act inh,SKN-1 block,NR2E3 ag-1,PG9 binder,NR2E3 ag-2,NR1D1 mod conf,others
COC(=O)[C@]12C[C@H](CC(=O)NCc3ccccc3)C(=O)N(Cc3ccc4c(c3)OCO4)C1=C[C@H](COCc1ccccc1)O[C@@H]2C,5.9,.,.,.,0.3,.,.,
CC1(c2ccc(OC(F)F)cc2)NC(=O)N(CC(=O)Nc2ccccc2)C1=O (stereo unspecified),3.8,2.1,3.2,-31.2,0.8,-1.2,.,
Cc1nc(N2CCC(C)CC2)c2c(C)c(C(=O)Nc3ccc(C)c(F)c3)sc2n1,45.9*,-2.4,6.6,-2.5,-3.1,2.8,32.3*,RORg DNA counter=i
CCOc1ccc(NC(=O)c2ccc3c(SCC(=O)O)c4c(nc3c2)CCCC4)cc1,-4.3,4.8,-10.8,-1.6,0.6,3.1,.,
COc1ccccc1Oc1ccc2c(c1)C(=O)N(c1ccc(C)cc1)C2=O,28.4*,3.3,-26.0,-49.6,0.7,-0.7,30.7*,
Cc1ccc(N(Cc2cc3cc(C)ccc3[nH]c2=O)C(=O)c2cccs2)cc1,47.9*,0.6,9.4,1.7,0.7,-0.1,79.4*,RORg DNA counter=>40
O[C@@H]1COC2C1OC[C@@H]2O (stereo partly specified),0.5,.,.,.,.,.,.,
CC(=O)N1CCc2cc(Br)c(S(=O)(=O)NCc3ccc(Cl)cc3)cc21,-0.8,.,.,.,.,.,.,
CCC(C)OC(=O)c1cc(C)nc2c(Br)cc(Br)cc12 (stereo unspecified),46.1*,1.6,3.5,0.9,3.8,2.2,45.9*,RORg DNA counter=>40
CCCN1C(=O)c2[nH]nc(-c3ccccc3)c2C1c1ccc(Br)cc1 (stereo unspecified),0.7,.,.,.,0.1,.,.,
C#C[C@]1(O)CCC2C3CCc4cc(O)ccc4C3CC[C@@]21C (stereo partly specified),2.5,.,.,.,.,.,.,
CN(c1cccnc1)c1ccc(NC(=O)Cc2c[nH]c3ccccc23)cc1-c1ccc(C(C)(C)C)cc1,-0.6,.,.,.,-1.9,.,.,
CCCN1C(=O)c2cccc3c(N4CCCCC4)ccc(c23)C1=O,96.0*,-104.9,-1.3,-46.5,-0.3,-1.4,96.8*,RORg DNA counter=>40
CCCc1nc2sc3c(=O)[nH]cnc3c2c2c1CCCC2,19.1,.,.,.,1.6,-1.6,.,
CCOC(=O)c1sc(=S)n(-c2ccc(OC)cc2)c1C,-2.1,-2.8,1.8,-19.4,3.2,-1.3,.,
Cc1cc2cc3c(=O)[nH]c(=O)[nH]c3nc2cc1C,33.1*,.,.,.,-0.4,1.6,40.6*,RORg DNA counter=>40
O=C(c1ccccc1)c1nn(-c2ccc(Cl)cc2)cc1C(=O)c1cc2ccccc2oc1=O,33.9*,1.1,11.3,-13.1,-1.5,4.1,-8.1,
CCOc1ccc(-c2nc(S(=O)(=O)c3ccccc3)c(NC)o2)cc1,46.7*,-0.7,5.7,-20.0,-1.6,1.2,12.1,
COc1ccc(CNC(=O)C2CCC(CNS(=O)(=O)c3cccc4nsnc34)CC2)cc1 (stereo unspecified),72.1*,-1.4,-9.8,-26.0,0.6,4.0,51.8*,RORg DNA counter=>40
COc1ccccc1-c1ccc2c(c1)C(C)(Cc1ccccc1C#N)C(=O)N2 (stereo unspecified),47.8*,4.2,17.9,33.5,0.2,.,41.6*,RORg DNA counter=>40
Cc1ccc(S(=O)(=O)c2nc(Nc3ccccc3C#N)sc2Cl)cc1,27.4*,-6.8,6.8,-3.8,46.2*,0.1,36.1*,RORg DNA counter=>40
N#CCCN1CCC(N)=NC1=NC#N,-3.7,.,.,.,1.2,.,.,
O=C(Nc1ccc2c(c1)C(=O)NC2=O)c1ccc2ncsc2c1,56.8*,5.3,-7.2,-77.2,1.7,4.1,53.5*,RORg DNA counter=6.01*
O=C(COc1ccc(/C=N/NC(=O)c2cc3ccccc3o2)cc1Br)Nc1ccccc1,19.3*,-54.4,10.9,-7.0,-63.3,-21.4,25.8*,
Cc1cccc(Cc2cnc(N3C(=N)SC(c4ccccc4)C3=O)s2)c1 (stereo unspecified),-4.9,3.6,14.6,-14.0,-0.1,-0.9,.,
SMILES,NR1D1 modulator,MT1-MMP act inh,SKN-1 block,NR2E3 ag-1,PG9 binder,NR2E3 ag-2,NR1D1 mod conf,others
COC(=O)C[C@@H]1CC[C@H]2[C@@H](COc3ccc(NC(=O)Nc4ccccc4C)cc3C(=O)N2C)O1,3.5,.,.,.,.,.,.,
Cc1sc(NC(=O)Cc2ccc3c(c2)OCO3)nc1-c1ccc2c(c1)CCN2C(=O)c1ccc(F)cc1,2.7,-6.2,9.4,11.7,-2.1,2.3,.,
COC(=O)c1ccc(NC(=O)c2ccc(OC(C)=O)c(OC)c2)cc1,-6.3,4.3,-3.2,-135.7,0.5,3.0,.,
CC(=O)C1=C(C)N(Cc2ccc(F)cc2)C(=S)NC1c1cccc(F)c1 (stereo unspecified),6.6,.,.,.,-1.6,.,.,
CSc1nc(N)c(C(=O)NC2CCCCC2)s1,23.0*,-2.0,0.8,-22.8,-1.1,0.5,-9.5,
c1ccc(-c2nc(SCc3nc4ccccc4[nH]3)c3oc4ccccc4c3n2)cc1,46.3*,20.4,10.6,-30.0,-1.7,.,45.0*,RORg DNA counter=>40
O=c1[nH]c(=S)c2[nH]c(=S)n(-c3ccccc3)c2[nH]1,15.2*,0.7,-7.3,-12.2,-2.7,.,0.4,
CCCCNC(=O)C[C@H]1C[C@@]2(C(=O)OC)C(=C[C@H](C(C)(C)C)O[C@@H]2C)N(CCC2=CCCCC2)C1=O,1.4,.,.,.,-1.0,.,.,
COC(=O)C1=C(C)N(C)C(=NCc2ccccc2)NC1c1cccc(Cl)c1 (stereo unspecified),-5.6,.,.,.,-1.2,.,.,
CCC(C)(C)n1nnnc1CN1CCN(c2nc3cc(OC)ccc3cc2C#N)CC1,56.3*,3.3,-3.3,15.1,-1.8,-3.0,11.3,
Cc1ccc2c3c(c(SCC(=O)Nc4nonc4C)nc2c1)CCCC3,26.3*,4.4,12.2,-11.9,-0.4,0.5,38.9*,RORg DNA counter=>40
COc1cc(F)ccc1Oc1cccc2c1S(=O)(=O)N(C1CC1)C[C@@H](COCc1ccccc1)O2,-0.3,.,.,.,1.3,.,.,
CC(C)c1[nH]nc2c1C(c1ccccc1)N(Cc1ccccc1)C2=O (stereo unspecified),0.9,.,.,.,-0.3,.,.,
Cc1cc(N2C(=O)C(O)=C(C(=O)c3ccc(C)o3)C2c2cccc(Oc3ccccc3)c2)no1 (stereo unspecified),-5.2,-3.4,-14.3,-11.4,6.7,17.3,.,
CCOC(=O)c1cc(-c2ccc([N+](=O)[O-])cc2)nc2c1c(=O)[nH]c(=O)n2Cc1ccccc1,-27.7,1.6,-6.0,-2.7,1.6,1.9,.,
Cc1nc(N2CCN(C)CC2)c2c(C)c(C(=O)Nc3ccc(C)c(F)c3)sc2n1,1.1,-3.4,6.4,-20.5,-3.6,-0.4,.,
Cc1ccc(-c2nc(N)c3c(-c4ccc(C)cc4)nn(C(C)(C)C)c3n2)cc1,30.2*,3.0,-36.3,0.8,1.1,0.7,-0.9,
O=C(NCc1ccccc1)[C@H]1CCCN1C(=O)[C@H]1CCCN1C(=O)c1ccc(OC(F)(F)F)cc1,-4.5,.,.,.,-0.9,.,.,
